The text below walks through data of ChEMBL document CHEMBL1130209, “A novel series of 2,5-substituted tryptamine derivatives as vascular 5HT1B/1D receptor antagonists” (J Med Chem, 1997).

The pKB is −log10 of the KB, conventionally taken in molar units. Read a low pKB as a high KB.

Experiment [1] has as its target 5-hydroxytryptamine receptor 1B (Homo sapiens) (UniProt P28222). The experiment can be described thus: Dissociation equilibrium constant against the vascular 5-hydroxytryptamine 1B like receptor in the rabbit saphenous vein. The format is tissue-based. The settings on record: Oryctolagus cuniculus, target entry is the homologue from another species. The method, boiled down:
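Saphenous vein rings (4–5 mm) from male New Zealand white rabbits, killed with pentobarbitone 80 mg/kg iv and exsanguination, mounted on tungsten wires. Phenoxybenzamine 0.3 μM for 30 min, washed out, 1 μM 5HT viability check. Cumulative 5HT curve, then after 60 min recovery a test compound curve. Non-agonists tested as 5HT antagonists, giving apparent pKB.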

The target in experiment [2] is Adrenergic receptor alpha-1 (Homo sapiens) (UniProt P35348+P25100+P35368). The experiment can be described thus: The dissociation equilibrium constant (pKB=-log KB) of compound was determined against the Alpha-1 adrenergic receptor in the rabbit thoracic aorta. The format is tissue-based. Particulars: Oryctolagus cuniculus, target entry is the homologue from another species. The method, boiled down: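 Rabbit thoracic aorta rings (3 mm) given pargyline 500 μM for 30 min and tensioned twice to 3.0 g. L-phenylephrine 10 μM checks viability and gives the reference contracture. After washout, test compound at 30 μM for 60 min, then a cumulative L-phenylephrine curve.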

Structures are written as SMILES.

Sequence of 5-hydroxytryptamine receptor 1B (Homo sapiens) (P28222 whole entry): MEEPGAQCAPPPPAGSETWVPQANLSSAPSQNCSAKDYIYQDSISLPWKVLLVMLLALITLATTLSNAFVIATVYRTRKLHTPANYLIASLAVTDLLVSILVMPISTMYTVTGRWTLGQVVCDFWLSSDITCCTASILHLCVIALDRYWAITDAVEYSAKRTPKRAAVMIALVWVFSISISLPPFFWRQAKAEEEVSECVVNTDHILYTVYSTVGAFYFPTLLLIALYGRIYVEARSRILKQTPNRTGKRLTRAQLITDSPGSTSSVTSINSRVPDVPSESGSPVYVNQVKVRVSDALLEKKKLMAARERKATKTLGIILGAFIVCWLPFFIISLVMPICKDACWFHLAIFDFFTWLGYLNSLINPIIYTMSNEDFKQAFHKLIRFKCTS

`CCOC(=O)c1[nH]c2ccc(CCN3C(=O)CNC3=O)cc2c1CCN(C)C`: the pKB in experiment [1] is 7.42; in experiment [2] it was 5.43.
